Data taken from ChEMBL document CHEMBL4732107, “Synthesis and anticancer activity evaluation of naphthalene-substituted triazole spirodienones” (Eur J Med Chem, 2021).

Assays:
[1] = Toxicity in mouse implanted with mouse 4T1 cells assessed as change in body weight at 1 to 2 mg/kg, ip administered daily for 12 days measured daily during compound dosing; format: organism-based; conditions: in vivo, 288 h, dose 1-2 mg/kg, time 12 day
In short: (§1)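 Mice bearing orthotopic 4T1 tumors were randomized into 4 groups (n = 6) once tumors reached about 100 mm2. Groups received vehicle, test compound at 1 or 2 mg/kg, or doxorubicin at 1 mg/kg, given i.p. every day. Body weight and tumor volume were recorded daily. Tumors were excised and weighed at the end, and inhibition was calculated against the saline control.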

[2] = Acute toxicity in Kunming mouse assessed as decrease in liver volume at 40 mg/kg, ip administered as single dose; format: organism-based; conditions: in vivo
In short: (§2)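 Kunming mice in four groups (n = 8, half male, half female) got one intraperitoneal dose of 10, 20 or 40 mg/kg, or vehicle. Body weights were recorded daily after dosing. Eyes, skin and fur were checked for clinical signs. Mortality was recorded. Mice were dissected to look for ascites and to assess liver volume.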

[3] = Acute toxicity in Kunming mouse assessed as clinical change in eyes at 40 mg/kg, ip administered as single dose; format: organism-based; conditions: in vivo; in short: as §2
[4] = Acute toxicity in Kunming mouse assessed as clinical change in skin at 40 mg/kg, ip administered as single dose; format: organism-based; conditions: in vivo; in short: as §2
MDA-MB-231 [5] = assay: Induction of apoptosis in human MDA-MB-231 cells assessed as late apoptotic cells at 1 uM measured after 24 hrs by annexin V-FITC/propidium iodide staining based flow cytometry (reference value: 2.84%); format: functional
[6] = molecular target: Mitogen-activated protein kinase 10 (Homo sapiens, UniProt P53779); assay: Inhibition of MAPK10 (unknown origin)
Mitogen-activated protein kinase 10, sequence (P53779 whole entry): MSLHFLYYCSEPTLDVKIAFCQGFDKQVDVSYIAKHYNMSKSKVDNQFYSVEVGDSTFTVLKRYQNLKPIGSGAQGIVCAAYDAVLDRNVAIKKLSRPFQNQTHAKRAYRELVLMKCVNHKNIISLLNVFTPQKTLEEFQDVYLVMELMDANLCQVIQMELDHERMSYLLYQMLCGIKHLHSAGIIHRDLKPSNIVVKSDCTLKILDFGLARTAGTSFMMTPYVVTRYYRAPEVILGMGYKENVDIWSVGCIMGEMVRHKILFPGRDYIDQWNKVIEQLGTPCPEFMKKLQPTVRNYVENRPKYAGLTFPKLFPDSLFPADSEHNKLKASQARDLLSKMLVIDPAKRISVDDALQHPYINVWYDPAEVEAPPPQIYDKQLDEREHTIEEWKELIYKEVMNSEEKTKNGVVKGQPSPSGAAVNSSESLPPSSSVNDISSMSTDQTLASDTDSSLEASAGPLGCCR
In short: (§3)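 Kinase inhibition was measured in two independent repeats, and IC50 is reported as their average with SD.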

[7] = Toxicity in mouse implanted with mouse 4T1 cells assessed as extramedullary hematopoiesis in liver at 2 mg/kg, ip administered daily for 12 days measured post last dose by H and E staining based microscopic analysis; format: organism-based; conditions: in vivo, 288 h, time 12 day
In short: (§4)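 Orthotopic 4T1-bearing mice (n = 6 per group) were dosed i.p. daily with vehicle, compound at 1 or 2 mg/kg, or doxorubicin at 1 mg/kg. At the end of treatment, tumors and major organs (liver, spleen) were harvested and photographed. Sections were H&E stained and examined by microscope.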

MDA-MB-231 [8] = assay: Induction of apoptosis in human MDA-MB-231 cells assessed as necrotic cells at 1 uM measured after 24 hrs by annexin V-FITC/propidium iodide staining based flow cytometry (reference value: 4.74%); format: functional
MDA-MB-231 [9] = assay: Cell cycle arrest in human MDA-MB-231 cells assessed as accumulation at G2 phase at 1 uM measured after 24 hrs by propidium iodide staining based flow cytometry (reference value: 5.77%); format: functional
In short: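 MDA-MB-231 cells were seeded at 5 × 10^5 cells/mL and treated for 24 h. They were then trypsinized and washed twice in cold PBS. Cells were resuspended in PBS, stained with PI for 15 min at room temperature in the dark, and analyzed by flow cytometry.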

[10] = Toxicity in mouse implanted with mouse 4T1 cells assessed as extramedullary hematopoiesis in spleen at 2 mg/kg, ip administered daily for 12 days measured post last dose by H and E staining based microscopic analysis; format: organism-based; conditions: in vivo, 288 h, time 12 day; in short: as §4
MDA-MB-231 [11] = assay: Induction of apoptosis in human MDA-MB-231 cells assessed as viable cells at 1 uM measured after 24 hrs by annexin V-FITC/propidium iodide staining based flow cytometry (reference value: 90.9%); format: functional; conditions: read-out: Activity
[12] = Acute toxicity in Kunming mouse assessed as clinical change in fur at 40 mg/kg, ip administered as single dose; format: organism-based; conditions: in vivo; in short: as §2
MDA-MB-231 [13] = assay: Induction of apoptosis in human MDA-MB-231 cells assessed as late apoptotic cells at 0.1 uM measured after 24 hrs by annexin V-FITC/propidium iodide staining based flow cytometry (reference value: 2.84%); format: functional
[14] = Toxicity in mouse implanted with mouse 4T1 cells assessed as increase in liver size at 2 mg/kg, ip administered daily for 12 days measured post last dose; format: organism-based; conditions: in vivo, 288 h, time 12 day; in short: as §4
MDA-MB-231 [15] = assay: Cell cycle arrest in human MDA-MB-231 cells assessed as accumulation at S phase at 1 uM measured after 24 hrs by propidium iodide staining based flow cytometry (reference value: 19.84%); format: functional
HeLa = assay: Antiproliferative activity against human HeLa cells assessed as reduction in cell viability measured after 5 days by beckman coulter counting method; format: functional, cell-based; conditions: 120 h
Aurora kinase A = molecular target: T1, Aurora kinase A (Homo sapiens, UniProt O14965); assay: Inhibition of AURKA (unknown origin); in short: as §3
T1 sequence (O14965 whole entry): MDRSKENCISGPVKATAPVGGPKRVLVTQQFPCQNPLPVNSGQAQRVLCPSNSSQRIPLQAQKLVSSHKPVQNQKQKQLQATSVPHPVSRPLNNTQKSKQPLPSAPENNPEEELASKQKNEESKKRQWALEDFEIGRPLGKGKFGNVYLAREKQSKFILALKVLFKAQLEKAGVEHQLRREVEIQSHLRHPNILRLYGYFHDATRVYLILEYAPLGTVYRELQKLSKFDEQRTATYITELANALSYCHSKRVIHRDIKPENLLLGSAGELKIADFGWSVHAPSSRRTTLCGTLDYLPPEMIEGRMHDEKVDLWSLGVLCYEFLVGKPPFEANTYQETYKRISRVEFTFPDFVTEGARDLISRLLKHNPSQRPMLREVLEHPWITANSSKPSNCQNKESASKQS

A549 = assay: Antiproliferative activity against human A549 cells assessed as reduction in cell viability measured after 5 days by beckman coulter counting method; format: functional, cell-based; conditions: A549, 120 h
In short: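 Cells kept in DMEM with 10% FBS, 4 mM glutamine, 1 mM sodium pyruvate, penicillin/streptomycin and amphotericin, at 37 °C in 5% CO2. Seeded at 20,000 per well, then exposed to 5 concentrations for 5 days, with DMSO as vehicle. Viable cells counted on a cell viability analyzer. Viability expressed as treated/vehicle count, and IC50 taken from dose-response curves.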

4T1 = assay: Antitumor activity against mouse 4T1 cells implanted in mouse assessed as tumor growth inhibition at 1 mg/kg, ip administered daily for 12 days relative to control; format: functional; conditions: 4T1, ip, 288 h, time 12 day, read-out: TGI; in short: as §1
[16] = Toxicity in mouse implanted with mouse 4T1 cells assessed as increase in spleen size at 2 mg/kg, ip administered daily for 12 days measured post last dose; format: organism-based; conditions: in vivo, 288 h, time 12 day; in short: as §4
MDA-MB-231 [17] = assay: Induction of apoptosis in human MDA-MB-231 cells assessed as viable cells at 0.1 uM measured after 24 hrs by annexin V-FITC/propidium iodide staining based flow cytometry (reference value: 90.9%); format: functional; conditions: read-out: Activity
[18] = Acute toxicity in ip dosed Kunming mouse administered as single dose; format: organism-based; conditions: in vivo; in short: as §2
[19] = Acute toxicity in Kunming mouse assessed as mortality at 10 to 40 mg/kg, ip administered as single dose; format: organism-based; conditions: in vivo, dose 10-40 mg/kg; in short: as §2
MDA-MB-231 [20] = assay: Antiproliferative activity against human MDA-MB-231 cells assessed as reduction in cell viability measured after 5 days by beckman coulter counting method; format: functional, cell-based; conditions: MDA-MB-231, 120 h
[21] = molecular target: Tyrosine-protein kinase JAK2 (Homo sapiens, UniProt O60674); assay: Inhibition of JAK2 (unknown origin); in short: as §3
Tyrosine-protein kinase JAK2, sequence (O60674 whole entry): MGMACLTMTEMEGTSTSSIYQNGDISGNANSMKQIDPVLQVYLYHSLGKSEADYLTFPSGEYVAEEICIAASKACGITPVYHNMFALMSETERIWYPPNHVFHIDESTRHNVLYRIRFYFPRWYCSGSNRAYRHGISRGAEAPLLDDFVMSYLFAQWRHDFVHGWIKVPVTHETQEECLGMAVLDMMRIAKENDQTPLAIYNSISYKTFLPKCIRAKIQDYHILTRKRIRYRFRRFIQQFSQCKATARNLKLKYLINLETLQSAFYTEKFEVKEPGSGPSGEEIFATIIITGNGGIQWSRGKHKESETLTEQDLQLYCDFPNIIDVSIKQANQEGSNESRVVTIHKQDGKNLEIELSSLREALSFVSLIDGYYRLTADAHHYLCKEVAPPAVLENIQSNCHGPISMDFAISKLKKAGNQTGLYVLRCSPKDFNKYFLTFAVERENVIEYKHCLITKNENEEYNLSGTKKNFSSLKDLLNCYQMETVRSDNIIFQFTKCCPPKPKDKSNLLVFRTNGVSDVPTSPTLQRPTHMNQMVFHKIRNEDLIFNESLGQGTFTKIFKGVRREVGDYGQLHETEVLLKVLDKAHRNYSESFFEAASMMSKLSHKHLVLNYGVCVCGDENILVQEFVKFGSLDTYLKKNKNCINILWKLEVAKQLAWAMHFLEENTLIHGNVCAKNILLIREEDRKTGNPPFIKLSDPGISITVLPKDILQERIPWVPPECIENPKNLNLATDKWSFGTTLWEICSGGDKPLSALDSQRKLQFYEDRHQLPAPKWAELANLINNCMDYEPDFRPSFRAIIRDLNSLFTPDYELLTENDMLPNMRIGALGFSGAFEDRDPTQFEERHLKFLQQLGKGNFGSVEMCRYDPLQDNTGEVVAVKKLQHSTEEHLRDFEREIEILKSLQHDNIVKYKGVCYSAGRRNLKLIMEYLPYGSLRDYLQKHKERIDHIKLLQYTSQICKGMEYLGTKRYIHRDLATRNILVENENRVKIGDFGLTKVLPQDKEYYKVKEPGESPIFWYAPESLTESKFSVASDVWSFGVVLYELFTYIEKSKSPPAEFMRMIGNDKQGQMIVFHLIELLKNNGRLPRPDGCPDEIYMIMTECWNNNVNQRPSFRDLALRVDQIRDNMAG

MDA-MB-231 [22] = assay: Induction of apoptosis in human MDA-MB-231 cells measured after 24 hrs by annexin V-FITC/propidium iodide staining based flow cytometry; format: functional, cell-based; conditions: dose 0.1-1 µM

O=C1C=CC2(C=C1)OCC(=O)N2c1nc(-c2cccc3ccccc23)nn1-c1ccccc1
Activity [1]: Non-Toxic
Activity [2]: Toxic
Activity [3]: Non-Toxic
Activity [4]: Non-Toxic
Activity (MDA-MB-231 [5]): 29%
IC50 [6]: > 100 µM
Activity [7]: Toxic
Activity (MDA-MB-231 [8]): 13.1%
Activity (MDA-MB-231 [9]): 23.87%
Activity [10]: Toxic
viability at 1 µM (MDA-MB-231 [11]): 35.7%
Activity [12]: Non-Toxic
Activity (MDA-MB-231 [13]): 2.69%
Activity [14]: Toxic
Activity (MDA-MB-231 [15]): 36.99%
IC50 (HeLa): 70 nM
IC50 (Aurora kinase A): > 100 µM
IC50 (A549): 80 nM
inhibition in vivo at 1 mg/kg (4T1): 18.2%
Activity [16]: Toxic
viability at 0.1 µM (MDA-MB-231 [17]): 90.8%
MTD [18]: > 40 mg/kg
Activity [19]: Non-Toxic
IC50 (MDA-MB-231 [20]): 50 nM
IC50 [21]: 59 µM
Activity (MDA-MB-231 [22]): Dose-dependent effect
